In brackets after ≈: the same amount, converted by molar mass.
Tests used:
Format in all cases: functional
[1] = tested on: Enterococcus; assay: Antibacterial activity against vancomycin-resistant Enterococcus 4 after 18 to 20 hrs by agar dilution method
In short: (§1)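 Agar dilution MIC on test agar. Bacteria grown overnight in tryptosoy broth, diluted in the same broth to about 10⁶ cells/mL, then applied with an inoculating device onto agar holding serial twofold dilutions of compound. Plates incubated at 37 °C for 18–20 h. MIC taken as the lowest concentration visibly inhibiting growth, in µg/ml.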

[2] = tested on: Enterococcus faecium; assay: Antibacterial activity against vancomycin-resistant Enterococcus faecium after 18 to 20 hrs by agar dilution method; in short: as §1
[3] = tested on: Streptococcus pyogenes; assay: Antibacterial activity against Streptococcus pyogenes ATCC 8736 after 18 to 20 hrs by agar dilution method
In short: (§2)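 Agar dilution: bacteria grown overnight in tryptosoy broth and diluted in the same broth to about 10⁶ cells/mL. A multipoint inoculating device spotted them onto test agar carrying serial twofold dilutions of compound. Plates were held at 37 °C for 18–20 h. MIC (µg/ml) was read as the lowest concentration giving visible inhibition of growth.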

[4] = tested on: Staphylococcus aureus; assay: Antibacterial activity against methicillin-resistant Staphylococcus aureus after 18 to 20 hrs by agar dilution method; in short: as §1
[5] = tested on: Enterococcus; assay: Antibacterial activity against vancomycin-resistant Enterococcus 1 after 18 to 20 hrs by agar dilution method; in short: as §1
[6] = tested on: Enterococcus; assay: Antibacterial activity against vancomycin-resistant Enterococcus 5 after 18 to 20 hrs by agar dilution method; in short: as §1
[7] = tested on: Staphylococcus aureus; assay: Antibacterial activity against Staphylococcus aureus C463 after 18 to 20 hrs by agar dilution method; in short: as §1
[8] = tested on: Enterococcus faecalis; assay: Antibacterial activity against Enterococcus faecalis C474 after 18 to 20 hrs by agar dilution method; in short: as §2
[9] = tested on: Streptococcus agalactiae; assay: Antibacterial activity against Streptococcus agalactiae ATCC 2901 after 18 to 20 hrs by agar dilution method; in short: as §2
[10] = tested on: Staphylococcus; assay: Antibacterial activity against Coagulase negative Staphylococcus after 18 to 20 hrs by agar dilution method; in short: as §2
[11] = tested on: Enterococcus; assay: Antibacterial activity against vancomycin-resistant Enterococcus 2 after 18 to 20 hrs by agar dilution method; in short: as §1
[12] = tested on: Enterococcus; assay: Antibacterial activity against vancomycin-resistant Enterococcus 3 after 18 to 20 hrs by agar dilution method; in short: as §1
[13] = tested on: Enterococcus faecalis; assay: Antibacterial activity against vancomycin-resistant Enterococcus faecalis after 18 to 20 hrs by agar dilution method; in short: as §1
[14] = tested on: Streptococcus pneumoniae; assay: Antibacterial activity against Streptococcus pneumoniae C402 after 18 to 20 hrs by agar dilution method; in short: as §2
[15] = tested on: Enterococcus; assay: Antibacterial activity against vancomycin-resistant Enterococcus 6 after 18 to 20 hrs by agar dilution method; in short: as §1
[16] = tested on: Haemophilus influenzae; assay: Antibacterial activity against Haemophilus influenzae after 18 to 20 hrs by agar dilution method; in short: as §2
[17] = tested on: Enterococcus faecium; assay: Antibacterial activity against Enterococcus faecium C803 after 18 to 20 hrs by agar dilution method; in short: as §1

Row | Compound | MIC [1] | MIC [2] | MIC [3] | MIC [4] | MIC [5] | MIC [6] | MIC [7] | MIC [8] | MIC [9] | MIC [10] | MIC [11] | MIC [12] | MIC [13] | MIC [14] | MIC [15] | MIC [16] | MIC [17]
1 | CC(=O)NC[C@H]1CN(c2ccc(N3CC(N)C4(CC4)C3)c(F)c2)C(=O)O1 (stereo not given in full) | 6.25 µg/mL (≈ 17.2 µM) | 6.25 µg/mL (≈ 17.2 µM) | 6.25 µg/mL (≈ 17.2 µM) | 6.25 µg/mL (≈ 17.2 µM) | 12.5 µg/mL (≈ 34.5 µM) | 6.25 µg/mL (≈ 17.2 µM) | 6.25 µg/mL (≈ 17.2 µM) | 6.25 µg/mL (≈ 17.2 µM) | 6.25 µg/mL (≈ 17.2 µM) | 6.25 µg/mL (≈ 17.2 µM) | 6.25 µg/mL (≈ 17.2 µM) | 6.25 µg/mL (≈ 17.2 µM) | 12.5 µg/mL (≈ 34.5 µM) | 6.25 µg/mL (≈ 17.2 µM) | 12.5 µg/mL (≈ 34.5 µM) | 6.25 µg/mL (≈ 17.2 µM) | 6.25 µg/mL (≈ 17.2 µM)
2 | CC(=O)NC[C@H]1CN(c2ccc(N3CC(O)C4(CC4)C3)c(F)c2)C(=O)O1 (stereo not given in full) | 6.25 µg/mL (≈ 17.2 µM) | 6.25 µg/mL (≈ 17.2 µM) | 6.25 µg/mL (≈ 17.2 µM) | 6.25 µg/mL (≈ 17.2 µM) | 3.12 µg/mL (≈ 8.59 µM) | 6.25 µg/mL (≈ 17.2 µM) | 12.5 µg/mL (≈ 34.4 µM) | 12.5 µg/mL (≈ 34.4 µM) | 6.25 µg/mL (≈ 17.2 µM) | 12.5 µg/mL (≈ 34.4 µM) | 6.25 µg/mL (≈ 17.2 µM) | 6.25 µg/mL (≈ 17.2 µM) | 6.25 µg/mL (≈ 17.2 µM) | 3.12 µg/mL (≈ 8.59 µM) | 3.12 µg/mL (≈ 8.59 µM) | 6.25 µg/mL (≈ 17.2 µM) | 6.25 µg/mL (≈ 17.2 µM)
3 | CC(=O)NC[C@H]1CN(c2ccc(N3C/C(=N\O)C4(CC4)C3)c(F)c2)C(=O)O1 | 6.25 µg/mL (≈ 16.6 µM) | 12.5 µg/mL (≈ 33.2 µM) | 6.25 µg/mL (≈ 16.6 µM) | 12.5 µg/mL (≈ 33.2 µM) | 12.5 µg/mL (≈ 33.2 µM) | 6.25 µg/mL (≈ 16.6 µM) | 12.5 µg/mL (≈ 33.2 µM) | 25 µg/mL (≈ 66.4 µM) | 6.25 µg/mL (≈ 16.6 µM) | 25 µg/mL (≈ 66.4 µM) | 6.25 µg/mL (≈ 16.6 µM) | 6.25 µg/mL (≈ 16.6 µM) | 12.5 µg/mL (≈ 33.2 µM) | 12.5 µg/mL (≈ 33.2 µM) | 12.5 µg/mL (≈ 33.2 µM) | 12.5 µg/mL (≈ 33.2 µM) | 12.5 µg/mL (≈ 33.2 µM)
4 | CCCO/N=C1\CN(c2ccc(N3C[C@H](CNC(C)=O)OC3=O)cc2F)CC12CC2 | 12.5 µg/mL (≈ 29.9 µM) | 12.5 µg/mL (≈ 29.9 µM) | 12.5 µg/mL (≈ 29.9 µM) | 12.5 µg/mL (≈ 29.9 µM) | 12.5 µg/mL (≈ 29.9 µM) | 12.5 µg/mL (≈ 29.9 µM) | 25 µg/mL (≈ 59.7 µM) | 25 µg/mL (≈ 59.7 µM) | 12.5 µg/mL (≈ 29.9 µM) | 12.5 µg/mL (≈ 29.9 µM) | 12.5 µg/mL (≈ 29.9 µM) | 12.5 µg/mL (≈ 29.9 µM) | 25 µg/mL (≈ 59.7 µM) | 12.5 µg/mL (≈ 29.9 µM) | 12.5 µg/mL (≈ 29.9 µM) | 25 µg/mL (≈ 59.7 µM) | 12.5 µg/mL (≈ 29.9 µM)
5 | CC(=O)NC[C@H]1CN(c2ccc(N3CC(F)C4(CC4)C3)c(F)c2)C(=O)O1 (stereo not given in full) | 0.78 µg/mL (≈ 2.13 µM) | 1.56 µg/mL (≈ 4.27 µM) | 1.56 µg/mL (≈ 4.27 µM) | 0.78 µg/mL (≈ 2.13 µM) | 1.56 µg/mL (≈ 4.27 µM) | 0.78 µg/mL (≈ 2.13 µM) | 3.12 µg/mL (≈ 8.54 µM) | 1.56 µg/mL (≈ 4.27 µM) | 0.78 µg/mL (≈ 2.13 µM) | 3.12 µg/mL (≈ 8.54 µM) | 1.56 µg/mL (≈ 4.27 µM) | 3.12 µg/mL (≈ 8.54 µM) | 1.56 µg/mL (≈ 4.27 µM) | 1.56 µg/mL (≈ 4.27 µM) | 1.56 µg/mL (≈ 4.27 µM) | 0.39 µg/mL (≈ 1.07 µM) | 0.78 µg/mL (≈ 2.13 µM)

Reference: ChEMBL document CHEMBL1138614, “Synthesis and antibacterial activities of novel oxazolidinones having spiro[2,4]heptane moieties” (2009)
